T cruzi inh = inhibitors of intracellular T. cruzi growth, primary screen, luminescence, NIH3T3 host cells; T. cruzi beta-gal in NIH3T3, 90 h; inhibition, % (no concentration beside the values); 300,000 compounds, 1.4% hits; AID 1885, 2009;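 active means mean inhibition across valid replicates above about 55%, limit read from the data; inconclusive means mean below that limit but half or more replicates reach it; inactive means mean below it, under half of replicates reach it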;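 further: signal also drops with host cell toxicity which is not excluded here; higher percent means less beta-gal luminescence so fewer parasites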
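compound dosing = single 50 nL compound addition per well in DMSO | material = NIH/3T3 host cells with β-galactosidase reporter T. cruzi | input = 5,000 host fibroblasts per well | timing = ≥90 h infection period, 3 h prior cell attachment | read-out basis = percent inhibition of parasite-derived β-gal signal | detection = GalScreen β-gal luminescence, detergent lysis, 60 min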
Mdm2-MdmX inh = inhibitors of human Mdm2-MdmX association, primary screen, cell-based, luminescence, split luciferase, SaOS-2, uHTS; Protein Mdm4 (Homo sapiens) + E3 ubiquitin-protein ligase Mdm2 (Homo sapiens), …; SaOS-2 split-luciferase Mdm2/MdmX complementation; inhibition, % at 8 µM; 330,000 compounds, 3% hits; AID 485346, 2010;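 active means inhibition of at least 50% at 8 µM in the primary screen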
Target sequence (O15151 whole entry, looked up): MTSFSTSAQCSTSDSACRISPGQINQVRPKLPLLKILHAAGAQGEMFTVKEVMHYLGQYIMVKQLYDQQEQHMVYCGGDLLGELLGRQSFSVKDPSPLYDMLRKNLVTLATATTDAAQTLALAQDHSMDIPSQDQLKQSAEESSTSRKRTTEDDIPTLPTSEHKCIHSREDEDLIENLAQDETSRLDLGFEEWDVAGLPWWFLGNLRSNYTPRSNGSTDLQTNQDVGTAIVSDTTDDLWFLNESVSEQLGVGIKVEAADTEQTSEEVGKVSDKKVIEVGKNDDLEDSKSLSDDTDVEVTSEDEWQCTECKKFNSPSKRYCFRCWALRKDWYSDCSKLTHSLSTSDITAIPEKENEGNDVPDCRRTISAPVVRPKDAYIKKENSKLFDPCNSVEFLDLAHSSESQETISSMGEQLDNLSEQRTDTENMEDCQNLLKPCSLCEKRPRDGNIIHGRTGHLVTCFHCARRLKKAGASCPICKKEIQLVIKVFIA
Target sequence (Q00987 whole entry, looked up): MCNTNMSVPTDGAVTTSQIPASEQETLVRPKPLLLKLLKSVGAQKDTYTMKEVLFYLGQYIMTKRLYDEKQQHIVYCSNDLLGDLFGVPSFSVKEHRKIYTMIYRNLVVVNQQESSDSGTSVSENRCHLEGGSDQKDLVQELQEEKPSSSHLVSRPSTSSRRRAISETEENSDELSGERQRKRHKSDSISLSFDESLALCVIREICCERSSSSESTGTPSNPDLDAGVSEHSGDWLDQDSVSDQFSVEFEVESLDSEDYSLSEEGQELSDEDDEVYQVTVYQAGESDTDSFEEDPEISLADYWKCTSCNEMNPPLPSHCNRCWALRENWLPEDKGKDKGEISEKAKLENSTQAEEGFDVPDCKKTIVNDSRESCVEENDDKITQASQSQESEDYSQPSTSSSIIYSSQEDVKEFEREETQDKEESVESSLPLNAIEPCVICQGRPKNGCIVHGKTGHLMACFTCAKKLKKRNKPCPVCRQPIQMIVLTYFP
Lmaj promast = Leishmania major promastigote growth inhibition, primary screen | AID 1063, 2008 | Leishmania major promastigotes, resazurin fluorescence viability | 200,000 compounds, 9% hits | inhibition, % at 10 µM; in the data active means inhibition above about 50%;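 further: promastigotes grown with compound for 44 hours at 28 °C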
Beta apoptosis = inhibitors of cytokine-induced beta cell apoptosis, primary screen, luminescence. AID 435005, 2010. protection from apoptosis, % (test concentration not listed). INS-1E cytokine-induced death, ATP luminescence, 48 h; percent of positive-control rescue, neutral wells zero. 300,000 compounds, 0.8% hits;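 active means Every replicate reaches about 75%, or at least half do and their mean reaches it too, limit read from the data; inconclusive means At least half of replicates reach the limit but their mean does not; inactive means Under half of replicates reach the limit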;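 further: higher means more ATP so stronger rescue from cytokine killing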
CSC inhib = cancer stem cell viability inhibitors, primary screen, luminescence; cancer stem cell-like cells viability; inhibition, % at 7.5 µM; 300,000 compounds, 1.1% hits; in the data active means inhibition above about 75%; inconclusive means no clear call, values can overlap the other calls; tested in HMLE shEcad cells
SKKanGAS inh = S. pyogenes SKKanGAS growth inhibitors in kanamycin, primary screen, streptokinase expression inhibitor project, SKKanGAS strain, BacTiter-Glo luminescence; 300,000 compounds, 1.3% hits; inhibition, % at 7.5 µM; 6 h; AID 1662, 2009;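 active means mean replicate score, as percent of positive control median, at least 50; inconclusive means mean below 50 but one replicate at or above 50; inactive means mean and every replicate below 50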;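 further: strain carries kanamycin resistance gene driven by streptokinase promoter and grows in 40 µg/ml kanamycin; loss of luminescence reflects streptokinase promoter inhibition or plain growth inhibition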
Mdm2 MdmX conf = Mdm2-MdmX complex disruptors, retested hits, confirmation, luminescence, single concentration; shares compounds with Mdm2-MdmX inh; AID 489028, 2010; 10,000 compounds, 55% hits; inhibition, % at 8 µM; Mdm2-MdmX binding, luminescent assay; in the data active means inhibition above about 40%
Full FLuc ctr = full-length luciferase signal inhibition, confirmation, counter-screen for Mdm2/MdmX interaction inhibitor project, cell-based, single concentration, SaOS-2; shares compounds with Mdm2-MdmX inh; SaOS-2 full-length luciferase counterscreen, luminescence; inhibition, % at 8 µM; 6,200 compounds, 77% hits; AID 504607, 2011;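 active means mean inhibition at 8 µM reaching about 37%, which flags the compound as non-specific, limit read from the data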;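 further: p53-null SaOS-2 cells with luciferase driven by a doxycycline-inducible promoter; compound on cells about two nights before reading with doxycycline added after day one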
A number is an active result; n = inactive; u = inconclusive; x = not tested or not shown. A selection: hits, their analogues and other compounds. The true share with any hit is near 9.4%.

SMILES	T cruzi inh	Mdm2-MdmX inh	Lmaj promast	Beta apoptosis	CSC inhib	SKKanGAS inh	Mdm2 MdmX conf	Full FLuc ctr
Cc1cnc(=O)[nH]c1SCc1ccc([N+](=O)[O-])cc1	n	n	x	n	n	n	x	x
CN(C(=O)COc1ccccc1C(=O)NCCOc1ccccc1)c1ccccc1	n	85	n	n	n	n	96	41
CCCCN1C(=O)C(O)(CC(=O)c2ccco2)c2cc(Br)ccc21 (centres undefined)	n	65.2	n	n	n	n	50.6	74.8
COc1ccc2[nH]c(=O)c(CN(C(=O)c3ccccn3)C3CCCCC3)cc2c1	n	n	n	n	n	n	x	x
O=C(c1nn2c(C(F)(F)F)cc(-c3ccco3)nc2c1Br)N1CCCc2ccccc21	n	57	n	n	n	n	44	48
O=C(/C=C/c1ccc(NC(=O)c2ccccc2-c2ccccc2C(=O)O)cc1)c1ccccc1	n	n	x	n	n	n	x	x
COc1cc(Cl)cc2c1Sc1ccccc1/C2=C/CCN(C)C	n	69	59	x	n	n	n	x
COc1cc(C(=O)N/N=C/c2ccsc2C)cc(OC)c1OC	n	76.7	n	n	75.6	n	66.6	89.2
COc1cc2c(cc1OC)C(c1ccccc1)N(C(=O)CCl)CC2 (centres undefined)	n	100	99	n	n	n	n	x
Cn1ncc(Br)c1C(=O)NC1CCCCCC1	n	n	x	n	x	n	x	x
O=C(NCc1nnc(SCC(=O)N2CCN(c3ccccc3)CC2)o1)c1c(F)cccc1Cl	n	n	x	n	x	n	x	x
COc1cccc(N2CN(CCc3ccccc3)CNC2=S)c1	x	n	x	n	n	n	x	x
O=C(NCCc1ccccc1)c1nc(-c2cccs2)no1	n	n	n	n	n	n	x	x
O=C(Nc1cccc(S(=O)(=O)N2CCCCC2)c1)c1ccccc1NS(=O)(=O)c1ccc(F)cc1	n	89	n	n	n	n	71	111
O=C1c2ccccc2C2=Nc3ccccc3SC(c3ccc(Cl)cc3)C12 (centres undefined)	n	87	99	95	127	78	47	78
OC(CNCCC(c1ccccc1)c1ccccc1)COc1ccccc1 (centres undefined)	n	70	n	n	n	n	n	x
Oc1ccccc1-c1nnc(SCCN2CCOCC2)n1Cc1ccccc1	n	69.3	n	n	n	n	n	x
Cc1cccc(N2CCN(Cc3cn(C)nc3-c3ccccc3F)CC2)n1	n	55	n	n	n	n	70	49
COc1ccc(-c2oc3ccccc3c(=O)c2OC(=O)c2ccc(C)cc2)cc1	n	79	n	n	n	n	53	n
Fc1ccc(OCCOCCN2CCCC2)cc1	n	n	x	n	n	n	x	x
CCOC(=O)C1=CN(Cc2cccc(F)c2)S(=O)(=O)NC1c1ccccc1 (centres undefined)	x	n	x	x	x	x	x	x
CCN1C(=O)c2cccc3c(S(=O)(=O)Nc4ncccc4C)ccc1c23	n	51	n	n	n	n	n	x
Cc1oc2c(c1C(=O)c1ccccc1)C(=O)C(=O)c1ccccc1-2	n	97	100	104	98	n	72	n
CCOc1cc(NC(=S)NCC2CCCO2)c(OCC)cc1NC(=O)c1cccc(F)c1 (centres undefined)	n	n	n	n	n	n	x	x
COc1ccc(/C=N/NC(=O)CN2CCCc3ccccc32)c(OC)c1	n	n	x	n	n	n	x	x
SMILES	T cruzi inh	Mdm2-MdmX inh	Lmaj promast	Beta apoptosis	CSC inhib	SKKanGAS inh	Mdm2 MdmX conf	Full FLuc ctr
CCOC(=O)CNC(=O)c1cc2c(=O)[nH]c3ccc(C)cc3c2s1	n	n	x	n	n	n	x	x
Cc1occc1-c1nnc(SCC(=O)Nc2ccccc2)n1C	n	n	n	n	n	n	x	x
C=CCN1C2CCCC1CC(NC(=O)Nc1cc(C)cc(C)c1)C2 (centres undefined)	n	n	n	x	n	n	x	x
O=C(CN(C(=O)c1csnn1)c1ccccc1F)NC1CCCCC1	n	n	x	n	n	n	x	x
CN1CC2=Cc3ccccc3OC23Oc2ccccc2C=C3C1	n	59	n	x	n	n	n	x
COc1ccc(C2=Nn3c(nnc3-c3ccccc3Cl)SC2)cc1OCC1CC1	x	73	x	n	x	x	57	45
C/C(=N\NC(=O)c1ccc2c(c1)OCCO2)c1ccccc1	n	71	x	n	n	n	n	x
CC(=O)COc1cc2c(-c3cc4ccccc4o3)cc(=O)oc2cc1C	n	n	x	n	n	n	x	x
C/C(=N\Nc1ccc2nncn2n1)c1ccccn1	63.4	80.7	x	79.6	98.5	n	84.4	47.8
NS(=O)(=O)c1ccc(N2N=C(c3ccccc3)CC2c2cccc(Br)c2)cc1 (centres undefined)	x	n	x	x	x	x	x	x
CCOc1cc(/C=N/N=C(\N)c2nonc2N)cc(Br)c1OCc1cccc2ccccc12	n	69	n	n	n	n	59	n
O=C(NC1CCCC1)c1cnn2c(C(F)(F)F)cc(-c3ccc4c(c3)OCO4)nc12	n	62	n	x	n	n	n	x
O=C(O)c1ccccc1OCCN1CCCC1=O	n	n	x	n	n	n	x	x
O=C(Nc1cccc(Br)c1)c1ccc2c(c1)SC1=NS(=O)(=O)CCN12	x	n	x	n	n	x	x	x
Cc1cc(C)cc(OCC(=O)Nc2cccc(-c3nnc(-c4ccco4)o3)c2)c1	n	83	n	n	n	n	40	99
O=C(NCCCn1ccnc1)C1CCN(S(=O)(=O)c2ccc(F)cc2)CC1	n	n	x	n	n	n	x	x
CN1CCN(c2c(F)cc3c(=O)c(C(=O)O)cn4c3c2SCC4)CC1	n	n	n	n	n	n	x	x
Cc1ccc(-c2[nH][nH]c(=O)c(=O)c2N=Nc2ccccc2)cc1	n	61	x	n	n	n	n	x

High-throughput results: PubChem, several laboratories
